Source: PubChem
Hits are enriched below; roughly 1.1% of the tested compounds scored in any of these assays.
MT1-MMP act inh: blockers of MT1-MMP proenzyme processing, primary screen, HT1080 RFP-PRO-GFP cells, GFP/RFP fluorescence; GFP/RFP ratio change, % at 20 µM; Matrix metalloproteinase-14 (Homo sapiens), P50281; GFP/RFP ratio fluorescence, overnight; percent of plate control window, DMSO zero; 0.061% of 360,000 active;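 active = GFP/RFP ratio change of at least 30% with cell ATP level not reduced by more than half and red fluorescence within 50% of control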
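Test system: HT1080 cells expressing an RFP-PRO-GFP fluorescent reporter construct / Compound dosing: single-point 20 µM compound, 1% DMSO / Schedule: cells overnight before dosing, compound overnight, 37 °C, 5% CO2 / Evaluation: GFP/RFP fluorescence ratio / Control set: DMSO and RFP-L50D-GFP cell wells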
Tb MetRS inh: T. brucei MetRS inhibitors, primary screen, biochemical, luminescence. 0.4% of 360,000 active. AID 624268, 2012. methionyl-tRNA synthetase (Trypanosoma brucei brucei). purified T. brucei MetRS, ATP depletion, Kinase-Glo luminescence. inhibition, % at 11.9 µM;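 active = inhibition above a per-plate cutoff of the control wells' mean inhibition plus 3 SD, cut at about 5.5% in these data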;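 note: 0% = DMSO wells median and 100% = median of wells with control inhibitor compound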
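Dosing: 11.9 µM compound single dose, 0.9% DMSO; Assay system: purified T. brucei MetRS enzyme; Measured by: Kinase-Glo luciferase luminescence reporting remaining unconsumed ATP; Schedule: 15 min plus 2 h at 25 °C.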
NPR1 activator: GC-A stimulated cGMP production enhancers – HEK293 GC-A cells, cGMP TR-FRET, EC30 ANP, primary screen. 0.14% of 370,000 active. 0% at EC30 ANP, 100% saturating ANP. activation, % at 10 µM. Atrial natriuretic peptide receptor 1 (Homo sapiens), P16066. AID 1671463, 2021; in the data active = activation above about 40%
Target sequence (P16066 whole entry, looked up): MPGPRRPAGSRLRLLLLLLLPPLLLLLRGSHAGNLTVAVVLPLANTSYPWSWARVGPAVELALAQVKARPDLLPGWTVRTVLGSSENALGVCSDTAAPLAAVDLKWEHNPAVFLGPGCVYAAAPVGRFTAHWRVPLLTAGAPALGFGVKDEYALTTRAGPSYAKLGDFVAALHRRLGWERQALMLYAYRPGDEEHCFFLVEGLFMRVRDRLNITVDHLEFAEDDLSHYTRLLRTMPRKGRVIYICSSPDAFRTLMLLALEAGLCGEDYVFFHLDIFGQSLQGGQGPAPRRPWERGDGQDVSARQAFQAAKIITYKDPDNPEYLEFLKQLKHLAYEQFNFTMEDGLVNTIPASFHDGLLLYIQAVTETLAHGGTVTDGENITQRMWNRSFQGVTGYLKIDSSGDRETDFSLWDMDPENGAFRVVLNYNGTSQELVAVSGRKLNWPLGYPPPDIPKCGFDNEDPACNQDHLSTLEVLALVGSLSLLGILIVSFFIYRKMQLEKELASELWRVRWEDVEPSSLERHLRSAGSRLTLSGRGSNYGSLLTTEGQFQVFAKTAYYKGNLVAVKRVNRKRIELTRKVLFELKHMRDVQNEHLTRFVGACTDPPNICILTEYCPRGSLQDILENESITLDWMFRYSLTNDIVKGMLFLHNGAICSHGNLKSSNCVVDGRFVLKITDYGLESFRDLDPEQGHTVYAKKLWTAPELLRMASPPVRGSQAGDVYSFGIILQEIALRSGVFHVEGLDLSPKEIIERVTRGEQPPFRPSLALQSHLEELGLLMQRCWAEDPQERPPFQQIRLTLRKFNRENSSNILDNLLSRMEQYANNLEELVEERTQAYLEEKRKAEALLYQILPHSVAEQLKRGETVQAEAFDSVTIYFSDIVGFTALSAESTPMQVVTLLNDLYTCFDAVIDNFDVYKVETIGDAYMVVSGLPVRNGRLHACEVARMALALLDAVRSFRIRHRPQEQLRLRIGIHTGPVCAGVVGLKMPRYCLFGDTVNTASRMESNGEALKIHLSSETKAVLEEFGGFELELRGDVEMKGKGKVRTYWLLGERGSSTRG
SKN-1 block: suppressors of acrylamide-induced Pgst-4::GFP reporter in worms, primary screen, SKN-1 inhibitor project, whole organism, uHTS, GFP/RFP fluorescence ratio, strain VP596 | inhibition, % at 21.8 µM | 0.49% of 360,000 active | C. elegans VP596 Pgst-4::GFP/RFP ratio, 24 h;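 active = interference check ratio from 0.5 to 1.5 plus GFP to RFP signal ratio inhibition reaching or exceeding a fixed threshold, cut at about 30% in these data, passing the limit was not always enough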
A1 inh: caspase 3/7 activation in MEF A1-2A-BIM cells, primary screen, A1 inhibitor project, cell-based, luminescence, HTS; Caspase-Glo 3/7 luminescence, 3 h; percent of clofoctol response, vehicle zero; 0.066% of 330,000 active; AID 2462, 2010; caspase activation, % (concentration not given with the values);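 active = over half of replicate activation scores above 10%, or exactly half above 10 with the replicate mean above 10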
GC-B act: human GC-B receptor activators, primary screen, HEK293 GC-B cells, cGMP TR-FRET, EC30 CNP | Atrial natriuretic peptide receptor 2 (Homo sapiens), P20594 | 0% at EC30 CNP, 100% saturating CNP | activation, % at 10 µM | 0.11% of 370,000 active;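 active = activation at 10 µM reaching about 35% in either raw or pattern-adjusted values, limit read from the data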
TbMetRS confirm: T. brucei MetRS inhibitors, confirmation, biochemical, luminescence; shares compounds with Tb MetRS inh; T. brucei MetRS enzyme, luminescence (ATP depletion); inhibition, % at 11.9 µM; 93% of 1,400 active; AID 624412, 2012; in the data active = inhibition above about 7%
Jurkat cytotox: Jurkat T cell cytotoxicity, cytotoxicity control for T. brucei MetRS inhibitor project, luminescence, high throughput; inhibition, % at 8.3 µM; 12% of 1,400 active; AID 624413, 2012; shares compounds with Tb MetRS inh; Jurkat cells viability, ATP luminescence; in the data active = inhibition above about 15%;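 note: 0% = vehicle and 100% = reference inhibitor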
TbMetRS FP orth: T. brucei MetRS inhibitors, orthogonal assay for T. brucei MetRS inhibitor project, biochemical, fluorescence polarization | shares compounds with Tb MetRS inh | purified T. brucei MetRS | inhibition, % at 11.9 µM | 44% of 1,400 active | AID 651607, 2012; in the data active = inhibition above about 17%;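 note: 0% = vehicle wells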
The depositor's hits bear a star; · = not tested or not shown.

SMILES	MT1-MMP act inh	Tb MetRS inh	NPR1 activator	SKN-1 block	A1 inh	GC-B act	TbMetRS confirm	Jurkat cytotox	TbMetRS FP orth
O=C1C(=O)c2cccnc2-c2ncccc21	-15	15*	20	-2	·	12	9.7*	97*	7
CCO[C@@H]1OC(C(=O)NCc2nc3ccccc3[nH]2)=C[C@H](c2ccc(C(F)(F)F)cc2)[C@H]1CCCO	1	33*	-3	-3	0	-2	61*	3	38*
CC(C)Nc1ccc(Nc2ccnc3cc4ccccc4cc23)cc1	-2	85*	15	-1	-1	-3	88*	80*	90*
CC(=O)Nc1nc2ccccc2n1CCOc1ccccc1	10	2	4	-8	0	3	·	·	·
Brc1ccccc1/C=N/Nc1ccc2ccccc2n1	2	-1	-4	3	0	-6	·	·	·
FC(F)(F)c1ccccc1NC(=S)OCCN1CCCC12CCC(c1ccccc1)CC2 (stereo not drawn)	·	·	-4	·	·	-1	·	·	·
Nc1cc(C(=O)OCC(=O)NCc2ccc(F)cc2)ccc1Cl	2	43*	1	-3	0	-1	63*	-4	34*
O=C(Cn1cnc2ccccc21)Nc1cccc([N+](=O)[O-])c1	2	81*	-1	-2	0	3	95*	6	71*
Cc1ccc(-c2c(NC(=O)c3cccc(C)c3)nc3ncccn23)cc1	·	·	-1	·	·	5	·	·	·
O=C(NC1CCCCC1)c1ccc(-n2cncn2)c([N+](=O)[O-])c1	3	24*	-4	-2	0	-3	51*	8	28*
NS(=O)(=O)c1ccc(-c2ccc(/C=C3\C(=O)Nc4ccccc43)o2)cc1	·	·	·	·	3	·	·	·	·
Cn1nnc(C(O)CNCc2cccs2)n1 (stereo not drawn)	4	-1	-1	3	-1	9	·	·	·
CC(COc1cccc(Cl)c1)CN1CCC(C(O)(c2ccccc2)c2ccccc2)CC1 (stereo not drawn)	·	·	-13	·	·	-2	·	·	·
COc1cc2c(cc1OC)CN(c1ccc([N+](=O)[O-])cc1C#N)CC2	-2	11*	1	7	0	-5	19*	19*	8
Cc1ccc2nc(NCc3ccccc3)[nH]c2c1	2	17*	-14	0	0	-5	28*	70*	13
c1ccc(CNc2nc(-c3ccccc3)nc3ccccc23)cc1	1	0	16	28	0	11	·	·	·
COC(=O)[C@]12C[C@H](CC(=O)NCCC(C)C)C(=O)N(Cc3ccc4c(c3)OCO4)C1=C[C@H](C(C)C)O[C@@H]2C1CC1	·	·	-10	·	·	-5	·	·	·
CCCCCCCCN1CN2Cc3cc(F)ccc3C2CS1(=O)=O (stereo not drawn)	·	·	3	·	·	4	·	·	·
FC(F)(F)c1cnc(Oc2ccc(-c3nnco3)cc2)c(Cl)c1	1	1	2	29	1	1	·	·	·
Cc1ccc2nc(SCC(=O)Nc3cccc(S(=O)(=O)N(C)C)c3)[nH]c2c1	0	1	-2	-1	0	1	·	·	·
O=C(O)CN1C(=O)/C(=C\c2ccc(OC(=O)c3ccco3)cc2)SC1=S	-31	8.8*	-1	2	-2	1	27*	-5	15
